ChEMBL document CHEMBL3779860, “A Designed Tryptophan- and Lysine/Arginine-Rich Antimicrobial Peptide with Therapeutic Potential for Clinical Antibiotic-Resistant Candida albicans Vaginitis” (J Med Chem, 2016)
≈ marks a conversion by molar mass, not a printed value. Calls of active or inactive are those of the source. The rule behind the calls is not given here.

What was measured:
[1] = tested on: Escherichia coli; assay: Antimicrobial activity against Escherichia coli ATCC 25922 assessed as inhibition of […] growth after 16 hrs by broth dilution method; type: functional; details: ATCC 25922, 16 h
Procedure, shortened: (§1)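 Broth dilution in LB broth; 100 µL of 2 × 10^5 CFU/mL bacterial suspension plus 10 µL sample (stock series in 0.9% NaCl) in 90 µL broth, 37°C for 16 h. Growth read as A600; MIC is the lowest concentration completely inhibiting growth. Mean of three independent experiments run in duplicate.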

[2] = tested on: Staphylococcus aureus; assay: Antimicrobial activity against Staphylococcus aureus ATCC 2592 assessed as inhibition of […] growth after 16 hrs by broth dilution method; type: functional; details: ATCC 2592, 16 h; procedure, shortened: as §1
[3] = tested on: Bacillus subtilis; assay: Antimicrobial activity against Bacillus subtilis assessed as inhibition of […] growth after 16 hrs by broth dilution method; type: functional; procedure, shortened: as §1
[4] = tested on: Candida albicans; assay: Antimicrobial activity against antibiotic resistant Candida albicans clinical isolate 08030809 assessed as clone count at 10 mg/ml after 10 mins by colony counting assay (reference value: 102 +/- 11 CFU); type: functional
[5] = tested on: Mus musculus; assay: Antiinflammatory activity in antibiotic resistant Candida albicans clinical isolate 08030809 induced mouse vaginitis model assessed as reduction in IL-1beta secretion in vaginal tissue at 10 mg/ml administered as intravaginal instillation measured on day 10 by ELISA; type: functional, organism-based; details: Vagina
Procedure, shortened: (§2)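 Same estradiol-primed mouse model, infected intravaginally with C. albicans 08030809 and treated by intravaginal instillation (20 µL/mouse). Vaginal canals excised on day 10 of treatment and homogenised in 0.9% NaCl. Supernatant taken after 2,000 g for 15 min. TNF-α, IL-6, IL-1β and IL-10 measured by ELISA. Mean ± SE of three independent experiments; unpaired t-test versus vehicle.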

[6] = tested on: Candida albicans; assay: Antimicrobial activity against antibiotic resistant Candida albicans clinical isolate 08030809 assessed as clone count at 10 mg/ml after 1 hr by colony counting assay (reference value: 228 +/- 23 CFU); type: functional
[7] = tested on: Candida albicans; assay: Antimicrobial activity against antibiotic resistant Candida albicans clinical isolate 08030809 assessed as clone count at 10 mg/ml after 12 hrs by colony counting assay (reference value: 54153 +/- 8769 CFU); type: functional
[8] = tested on: Candida albicans; assay: Antimicrobial activity against antibiotic resistant Candida albicans clinical isolate 08030809 assessed as clone count at 10 mg/ml after 1 min by colony counting assay (reference value: 62 +/- 7 CFU); type: functional
[9] = tested on: Mus musculus; assay: Antiinflammatory activity in antibiotic resistant Candida albicans clinical isolate 08030809 induced mouse vaginitis model assessed as reduction in TNF-alpha secretion in vaginal tissue at 10 mg/ml administered as intravaginal instillation measured on day 10 by ELISA; type: functional, organism-based; details: Vagina; procedure, shortened: as §2
[10] = tested on: Mus musculus; assay: (§3) Antiinflammatory activity in antibiotic resistant Candida albicans clinical isolate 08030809 induced mouse vaginitis model assessed as microabscess number in vaginal tissue at 200 ug administered as intravaginal instillation measured after 16 days by hematoxylin-eosin staining based microscopic method (reference value: 61); type: functional, Vagina
Procedure, shortened: (§4)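 Mice given weekly subcutaneous estradiol valerate (0.5 mg in 0.1 mL vegetable oil) 72 h before infection. Infected intravaginally with 20 µL of 10^7 CFU/mL C. albicans 08030809. Intravaginal instillation of 20 µL daily for 16 days. Vaginal canals excised after lavage, formalin-fixed, paraffin-embedded, HE-stained. Microabscesses counted per high-power field over 6 fields per section, three independent experiments.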

[11] = tested on: Mus musculus; assay: as §3, with “on day 6” for “after 16 days”; type: functional, Vagina; procedure, shortened: as §4
[12] = tested on: Candida albicans; assay: Antimicrobial activity against antibiotic resistant Candida albicans clinical isolate 08030809 assessed as clone count at 10 mg/ml after 6 hrs by colony counting assay (reference value: 14536 +/- 2467 CFU); type: functional
[13] = tested on: Candida albicans; assay: Antimicrobial activity against antibiotic resistant Candida albicans clinical isolate 08030809 in mouse vaginitis model assessed as decrease in colony count in lavage liquid of vagina at 10 mg/ml administered as intravaginal instillation measured on day 16; type: functional; details: isolate 08030809, Vagina, topical, 384 h
[14] = tested on: Candida albicans; assay: Antimicrobial activity against antibiotic resistant Candida albicans clinical isolate 08030809 in mouse vaginitis model assessed as colony count in lavage liquid of vagina at 10 mg/ml administered as intravaginal instillation measured on day 16; type: functional
[15] = tested on: Candida albicans; assay: Antimicrobial activity against antibiotic resistant Candida albicans clinical isolate 08030809 assessed as clone count at 10 mg/ml after 24 hrs by colony counting assay (Rvb > 10^5 CFU); type: functional
[16] = tested on: Candida albicans; assay: Antimicrobial activity against antibiotic resistant Candida albicans clinical isolate 08030809 assessed as clone count at 10 mg/ml after 30 mins by colony counting assay (reference value: 156 +/- 16 CFU); type: functional
[17] = tested on: Mus musculus; assay: Antiinflammatory activity in antibiotic resistant Candida albicans clinical isolate 08030809 induced mouse vaginitis model assessed as reduction in IL-10 secretion in vaginal tissue at 10 mg/ml administered as intravaginal instillation measured on day 10 by ELISA; type: functional, organism-based; details: Vagina; procedure, shortened: as §2
[18] = tested on: Candida albicans; assay: Effect on cell membrane integrity in antibiotic resistant Candida albicans clinical isolate 08030809 at 20 ug/ml measured every 2 mins upto 20 mins by SYTOX green nucleic acid staining-based fluorescence assay; type: functional, organism-based
Procedure, shortened: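 Exponential-phase C. albicans 08030809 was washed and resuspended at 10^6 CFU/mL in 10 mM PBS pH 7.4. Cells were loaded with 0.1 µM (final) SYTOX Green for 15 min at 37°C with shaking, then test samples were added. Fluorescence (ex 488/em 530 nm) was recorded every 2 min as RFU. Mean ± SE of five independent experiments.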

[19] = tested on: Candida albicans; assay: Antimicrobial activity against antibiotic resistant Candida albicans clinical isolate 08030809 assessed as clone count at 10 mg/ml after 3 hrs by colony counting assay (reference value: 3687 +/- 543 CFU); type: functional
[20] = tested on: Mus musculus; assay: Antiinflammatory activity in antibiotic resistant Candida albicans clinical isolate 08030809 induced mouse vaginitis model assessed as reduction in IL-6 secretion in vaginal tissue at 10 mg/ml administered as intravaginal instillation measured on day 10 by ELISA; type: functional, organism-based; details: Vagina; procedure, shortened: as §2
[21] = tested on: Candida albicans; assay: Antimicrobial activity against Candida albicans ATCC 2002 assessed as inhibition of yeast growth after 16 hrs by broth dilution method; type: functional; details: ATCC 2002, 16 h
Procedure, shortened: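 Broth microdilution in Sabouraud liquid medium. Samples are stocks in 0.9% NaCl, 10 µL added to 90 µL broth plus 100 µL of 2 × 10^5 CFU/mL yeast suspension. Incubated 16 h at 28°C, growth read by A600. MIC is the lowest concentration completely inhibiting growth; mean of three independent experiments.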

[22] = Hemolytic activity in human RBC after 30 mins; type: ADME, cell-based, Erythrocyte; details: for HC10: erythrocyte, 0.5 h; for HC50 at 0.5 h: red blood cells
Procedure, shortened: (§5)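 Serial dilutions were incubated with human erythrocytes for 30 min at 37°C. Supernatant absorbance was read at 540 nm after centrifugation. Hemolysis is expressed as % of the 1% Triton X-100 lysis value, pooled from three independent experiments. The highest concentration tested was 320 µg/mL.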

[23] = Induction of hemolysis in human RBC at 320 ug/mL after 30 mins; type: cell-based, Erythrocyte; details: red blood cells, read-out: Activity; procedure, shortened: as §5

Row | Compound | MIC [1] [µg/mL] | MIC [2] [µg/mL] | MIC [3] [µg/mL] | MIC [21] [µg/mL] | HC10 [22] [µg/mL] | HC50 at 0.5 h [22] [µg/mL] | hemolysis at 0.5 h, 320 ug/mL [23] [%] | also measured
1 | CC1(C)S[C@@H]2[C@H](NC(=O)[C@H](N)c3ccccc3)C(=O)N2[C@H]1C(=O)O [AMPICILLIN] | 18.7 (≈ 53.5 µM) | 0.15 (≈ 0.429 µM) | 0.02 (≈ 0.0572 µM) |  |  |  |  | 
2 | Clc1ccccc1C(c1ccccc1)(c1ccccc1)n1ccnc1 [CLOTRIMAZOLE] |  |  |  |  |  |  |  | Activity [4]: 64 CFU; Activity [5]: inactive; Activity [6]: 178 CFU; Activity [7]: 15789 CFU; Activity [8]: 42 CFU; Activity [9]: inactive; Activity [10]: 10; Activity [11]: 18; Activity [12]: 2674 CFU; inhibition in vivo at 10000 µg/mL [13]: 38%; Activity [14]: 1.2 ×10⁴ CFU/ml; Activity [15]: 57425 CFU; Activity [16]: 106 CFU; Activity [17]: inactive; Activity [18]: inactive; Activity [19]: 533 CFU; Activity [20]: inactive
3 | OC(Cn1cncn1)(Cn1cncn1)c1ccc(F)cc1F [FLUCONAZOLE] |  |  |  | 18.7 (≈ 61.1 µM) |  |  |  | 
4 | H-KFFRKLKKSVKKRAKEFFKKPRVIGVSIPF-OH | 2.34 | > 100 | 9.38 | 4.7 | > 320 | > 320 | 7.4 | 
5 | H-VKRFKKFFRKFKKSV-NH2 [listing 1 of 2 here] |  |  |  |  | > 320 | > 320 | 7.5 | 
6 | H-VKRFKKFFRKFKKSV-NH2 [listing 2 of 2 here] | 37.5 | > 100 | > 100 | 9.38 |  |  |  | 
7 | H-VKRFKKFFRKLKKSV-NH2 | 18.8 | > 100 | 75 | 18.8 | > 320 | > 320 | 9.7 | 
8 | H-VKRWKKFWRKWKKWW-NH2 [listing 1 of 2 here] |  |  |  |  | 51.7 | > 320 | 27.6 | 
9 | H-VKRWKKFWRKWKKWW-NH2 [listing 2 of 2 here] | 18.8 | 4.69 | 4.69 | 2.34 |  |  |  | 
10 | H-VKRWKKWWRKLKKSV-NH2 | 18.8 | > 100 | > 100 | 9.38 | > 320 | > 320 | 8.7 | 
11 | H-VKWRWKKWRWKWKWKV-NH2 [listing 1 of 2 here] |  |  |  |  | 178.3 | > 320 | 17.6 | 
12 | H-VKWRWKKWRWKWKWKV-NH2 [listing 2 of 2 here] | > 100 | > 100 | > 100 | > 100 |  |  |  | 
13 | H-VKWRWKWKWRWKWKWKV-NH2 | > 100 | > 100 | > 100 | > 100 | 62.8 | > 320 | 30.8 | 
